Assay results reported in ChEMBL document CHEMBL4689842, “EUbOPEN Chemogenomics Library wave 1” (2021).

Test system: HEK-293T
Assay: Multiplex assay against HEK293T;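 on Population Tubulin-Different-Phenotype (%): share of the cells with healthy nuclei that show this phenotype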
Format: toxicity, cell-based
Settings: human
Summary of the method: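 Per cents of healthy-nucleus cells form the tubulin, mitochondrial-mass and membrane-permeability phenotype values. Live cells were stained at seeding with Hoechst33342, BioTracker Green Microtubule Cytoskeleton Dye, MitoTracker Red and Annexin V Alexa Fluor 680. After compound addition they were imaged on a CQ1 microscope at 37°C and 5% CO2, and CellPathfinder machine-learning gating split them into Hoechst high-intensity objects or normal cells, normal cells into healthy, pyknosed or fragmented nuclei, and pyknosed cells into mitotic or apoptotic.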

[1] = 12 h, 1 µM, compound concentration 1 uM, replicate 1
[2] = 12 h, 1 µM, compound concentration 1 uM, replicate 2
[3] = 12 h, 10 µM, compound concentration 10 uM, replicate 1
[4] = 12 h, 10 µM, compound concentration 10 uM, replicate 2
[5] = 24 h, 1 µM, compound concentration 1 uM, replicate 1
[6] = 24 h, 1 µM, compound concentration 1 uM, replicate 2
[7] = 24 h, 10 µM, compound concentration 10 uM, replicate 1
[8] = 24 h, 10 µM, compound concentration 10 uM, replicate 2
[9] = 48 h, 1 µM, compound concentration 1 uM, replicate 1
[10] = 48 h, 1 µM, compound concentration 1 uM, replicate 2
[11] = 48 h, 10 µM, compound concentration 10 uM, replicate 1
[12] = 48 h, 10 µM, compound concentration 10 uM, replicate 2

CC(C)OC(=O)N1CCC(Oc2ncnc3c2cnn3-c2ccc(S(C)(=O)=O)cc2F)CC1
Population Apoptotic (%) [1]: 57% | Population Fragmented Nuclei (%) [1]: 8% | Population Healthy Nuclei (%) [1]: 35% | Population Hoechst High Intensity Objects (%) [1]: 14% | Population Membrane Permeable-Phenotype (%) [1]: 4% | Population Mitochondria Different-Phenotype (%) [1]: 80% | Population Mitotic Cells (%) [1]: 42% | Population Normal (%) [1]: 85% | Population Pyknosed Nuclei (%) [1]: 56% | Population Tubulin-Different-Phenotype (%) [1]: 39% | Total Cell Count [1]: 225 | Population Apoptotic (%) [2]: 12% | Population Fragmented Nuclei (%) [2]: 5% | Population Healthy Nuclei (%) [2]: 49% | Population Hoechst High Intensity Objects (%) [2]: 4% | Population Membrane Permeable-Phenotype (%) [2]: 5% | Population Mitochondria Different-Phenotype (%) [2]: 11% | Population Mitotic Cells (%) [2]: 87% | Population Normal (%) [2]: 95% | Population Pyknosed Nuclei (%) [2]: 44% | Population Tubulin-Different-Phenotype (%) [2]: 9% | Total Cell Count [2]: 220 | Population Apoptotic (%) [3]: 53% | Population Fragmented Nuclei (%) [3]: 16% | Population Healthy Nuclei (%) [3]: 32% | Population Hoechst High Intensity Objects (%) [3]: 18% | Population Membrane Permeable-Phenotype (%) [3]: 6% | Population Mitochondria Different-Phenotype (%) [3]: 93% | Population Mitotic Cells (%) [3]: 46% | Population Normal (%) [3]: 81% | Population Pyknosed Nuclei (%) [3]: 51% | Population Tubulin-Different-Phenotype (%) [3]: 61% | Total Cell Count [3]: 186 | Population Apoptotic (%) [4]: 5% | Population Fragmented Nuclei (%) [4]: 5% | Population Healthy Nuclei (%) [4]: 45% | Population Hoechst High Intensity Objects (%) [4]: 3% | Population Membrane Permeable-Phenotype (%) [4]: 8% | Population Mitochondria Different-Phenotype (%) [4]: 15% | Population Mitotic Cells (%) [4]: 94% | Population Normal (%) [4]: 96% | Population Pyknosed Nuclei (%) [4]: 49% | Population Tubulin-Different-Phenotype (%) [4]: 20% | Total Cell Count [4]: 220 | Population Apoptotic (%) [5]: 51% | Population Fragmented Nuclei (%) [5]: 11% | Population Healthy Nuclei (%) [5]: 39% | Population Hoechst High Intensity Objects (%) [5]: 15% | Population Membrane Permeable-Phenotype (%) [5]: 4% | Population Mitochondria Different-Phenotype (%) [5]: 58% | Population Mitotic Cells (%) [5]: 48% | Population Normal (%) [5]: 84% | Population Pyknosed Nuclei (%) [5]: 48% | Population Tubulin-Different-Phenotype (%) [5]: 35% | Total Cell Count [5]: 254 | Population Apoptotic (%) [6]: 11% | Population Fragmented Nuclei (%) [6]: 7% | Population Healthy Nuclei (%) [6]: 62% | Population Hoechst High Intensity Objects (%) [6]: 3% | Population Membrane Permeable-Phenotype (%) [6]: 9% | Population Mitochondria Different-Phenotype (%) [6]: 11% | Population Mitotic Cells (%) [6]: 88% | Population Normal (%) [6]: 96% | Population Pyknosed Nuclei (%) [6]: 29% | Population Tubulin-Different-Phenotype (%) [6]: 16% | Total Cell Count [6]: 277 | Population Apoptotic (%) [7]: 46% | Population Fragmented Nuclei (%) [7]: 13% | Population Healthy Nuclei (%) [7]: 38% | Population Hoechst High Intensity Objects (%) [7]: 18% | Population Membrane Permeable-Phenotype (%) [7]: 1% | Population Mitochondria Different-Phenotype (%) [7]: 75% | Population Mitotic Cells (%) [7]: 53% | Population Normal (%) [7]: 81% | Population Pyknosed Nuclei (%) [7]: 48% | Population Tubulin-Different-Phenotype (%) [7]: 67% | Total Cell Count [7]: 194 | Population Apoptotic (%) [8]: 3% | Population Fragmented Nuclei (%) [8]: 4% | Population Healthy Nuclei (%) [8]: 65% | Population Hoechst High Intensity Objects (%) [8]: 3% | Population Membrane Permeable-Phenotype (%) [8]: 4% | Population Mitochondria Different-Phenotype (%) [8]: 22% | Population Mitotic Cells (%) [8]: 96% | Population Normal (%) [8]: 96% | Population Pyknosed Nuclei (%) [8]: 30% | Population Tubulin-Different-Phenotype (%) [8]: 29% | Total Cell Count [8]: 268 | Population Apoptotic (%) [9]: 59% | Population Fragmented Nuclei (%) [9]: 14% | Population Healthy Nuclei (%) [9]: 48% | Population Hoechst High Intensity Objects (%) [9]: 16% | Population Membrane Permeable-Phenotype (%) [9]: 5% | Population Mitochondria Different-Phenotype (%) [9]: 21% | Population Mitotic Cells (%) [9]: 40% | Population Normal (%) [9]: 83% | Population Pyknosed Nuclei (%) [9]: 36% | Population Tubulin-Different-Phenotype (%) [9]: 25% | Total Cell Count [9]: 312 | Population Apoptotic (%) [10]: 5% | Population Fragmented Nuclei (%) [10]: 8% | Population Healthy Nuclei (%) [10]: 79% | Population Hoechst High Intensity Objects (%) [10]: 3% | Population Membrane Permeable-Phenotype (%) [10]: 3% | Population Mitochondria Different-Phenotype (%) [10]: 4% | Population Mitotic Cells (%) [10]: 94% | Population Normal (%) [10]: 96% | Population Pyknosed Nuclei (%) [10]: 11% | Population Tubulin-Different-Phenotype (%) [10]: 17% | Total Cell Count [10]: 463 | Population Apoptotic (%) [11]: 50% | Population Fragmented Nuclei (%) [11]: 18% | Population Healthy Nuclei (%) [11]: 41% | Population Hoechst High Intensity Objects (%) [11]: 16% | Population Membrane Permeable-Phenotype (%) [11]: 3% | Population Mitochondria Different-Phenotype (%) [11]: 60% | Population Mitotic Cells (%) [11]: 49% | Population Normal (%) [11]: 83% | Population Pyknosed Nuclei (%) [11]: 39% | Population Tubulin-Different-Phenotype (%) [11]: 53% | Total Cell Count [11]: 237 | Population Apoptotic (%) [12]: 11% | Population Fragmented Nuclei (%) [12]: 5% | Population Healthy Nuclei (%) [12]: 82% | Population Hoechst High Intensity Objects (%) [12]: 3% | Population Membrane Permeable-Phenotype (%) [12]: 4% | Population Mitochondria Different-Phenotype (%) [12]: 3% | Population Mitotic Cells (%) [12]: 88% | Population Normal (%) [12]: 96% | Population Pyknosed Nuclei (%) [12]: 11% | Population Tubulin-Different-Phenotype (%) [12]: 23% | Total Cell Count [12]: 480
